Assay results: ChEMBL document CHEMBL3826885, “Similarities and differences in affinity and binding modes of tricyclic pyrimido- and pyrazinoxanthines at human and rat adenosine receptors” (Bioorg Med Chem, 2016)

Key:
[1] = molecular target: T1, Adenosine receptor A2b (Rattus norvegicus) (UniProt P29276); test: Displacement of [3H]PSB-603 from recombinant rat adenosine receptor A2b expressed in CHO cell membranes at 1 uM
T1 sequence (whole entry): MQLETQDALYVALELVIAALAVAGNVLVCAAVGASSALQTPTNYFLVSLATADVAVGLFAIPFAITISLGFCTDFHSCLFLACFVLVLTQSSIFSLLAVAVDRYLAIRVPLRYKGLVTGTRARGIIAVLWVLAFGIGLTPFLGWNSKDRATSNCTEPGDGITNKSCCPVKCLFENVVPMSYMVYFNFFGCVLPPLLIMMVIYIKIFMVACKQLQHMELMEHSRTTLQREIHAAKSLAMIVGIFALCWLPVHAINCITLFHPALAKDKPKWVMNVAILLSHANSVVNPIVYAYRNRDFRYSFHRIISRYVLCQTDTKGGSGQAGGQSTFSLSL
Summary of the method: (§1)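 Membranes came from CHO cells expressing recombinant receptors (human A1, A2A, A2B, A3; rat A2B, A3). Radioligands were [3H]CCPA for A1 and [3H]PSB-11 or [3H]NECA for A3. A single high concentration was screened first, in three experiments for A1/A2A and two for A2B/A3. Full inhibition curves spanning at least 3 log units were run for potent compounds.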

[2] = molecular target: T2, Adenosine receptor A3 (Rattus norvegicus, UniProt P28647); test: Displacement of [3H]NECA from recombinant rat adenosine receptor A3 expressed in CHO cell membranes
T2 sequence (P28647 whole entry): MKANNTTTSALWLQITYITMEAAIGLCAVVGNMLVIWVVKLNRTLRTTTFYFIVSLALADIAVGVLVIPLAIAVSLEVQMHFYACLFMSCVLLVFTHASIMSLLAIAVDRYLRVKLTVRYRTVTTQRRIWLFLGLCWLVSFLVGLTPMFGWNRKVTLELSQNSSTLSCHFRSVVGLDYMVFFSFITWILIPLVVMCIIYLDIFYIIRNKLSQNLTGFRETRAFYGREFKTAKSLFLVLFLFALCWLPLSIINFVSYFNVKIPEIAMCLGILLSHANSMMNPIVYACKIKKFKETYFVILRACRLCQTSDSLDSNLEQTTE
Summary of the method: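 Membranes came from CHO cells expressing recombinant receptors (human A1, A2A, A2B, A3; rat A2B, A3). Radioligands were [3H]CCPA for A1 and [3H]PSB-11 or [3H]NECA for A3. A single high concentration was screened first, in three experiments for A1/A2A and two for A2B/A3.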

[3] = molecular target: T3, Adenosine receptor A1 (Homo sapiens, UniProt P30542); test: Displacement of [3H]CCPA from recombinant human adenosine receptor A1 expressed in CHO cell membranes; summary of the method: as §1
T3 sequence (P30542 whole entry): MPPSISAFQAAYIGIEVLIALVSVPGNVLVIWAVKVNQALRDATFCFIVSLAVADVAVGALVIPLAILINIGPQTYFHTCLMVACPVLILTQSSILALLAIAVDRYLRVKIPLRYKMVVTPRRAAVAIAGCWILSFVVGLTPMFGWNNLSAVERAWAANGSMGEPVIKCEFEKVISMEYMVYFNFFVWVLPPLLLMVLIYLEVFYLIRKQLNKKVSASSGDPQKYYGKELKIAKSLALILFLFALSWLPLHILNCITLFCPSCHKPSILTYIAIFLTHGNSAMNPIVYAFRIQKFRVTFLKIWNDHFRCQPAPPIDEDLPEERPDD

[4] = molecular target: Adenosine receptor A2a (Homo sapiens, UniProt P29274); test: Antagonist activity at human adenosine receptor A2a expressed in CHO cell membranes assessed as inhibition of NECA-induced cAMP accumulation incubated for 15 mins in presence of [3H]cAMP by liquid scintillation counting; format: functional
Chain of Adenosine receptor A2a (P29274 whole entry): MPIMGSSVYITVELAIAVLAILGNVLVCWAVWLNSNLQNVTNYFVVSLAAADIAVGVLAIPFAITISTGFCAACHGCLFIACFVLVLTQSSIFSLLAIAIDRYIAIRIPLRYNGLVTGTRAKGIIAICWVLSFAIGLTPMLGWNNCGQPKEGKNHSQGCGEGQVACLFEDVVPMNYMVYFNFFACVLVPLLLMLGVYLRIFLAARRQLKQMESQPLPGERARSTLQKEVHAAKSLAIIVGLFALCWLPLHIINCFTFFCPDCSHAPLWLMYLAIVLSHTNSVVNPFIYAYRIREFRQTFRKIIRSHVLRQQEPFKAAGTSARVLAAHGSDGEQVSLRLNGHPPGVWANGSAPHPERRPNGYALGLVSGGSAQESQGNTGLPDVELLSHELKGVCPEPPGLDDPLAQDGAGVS
Summary of the method: (§2)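 Stably transfected CHO cells (human A2A or A2B) grown in DMEM-F12 with 10% FCS at 37 °C, 5% CO2. The cells were seeded at 200,000/well, washed after 24 h and held 2 h in HBSS (pH 7.3) with 1 U/ml adenosine deaminase. Ro20-1724 was added to 40 µM final for 15 min, then NECA dilutions ± one fixed test concentration in 2.5% DMSO, in duplicate.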

[5] = molecular target: T4, Adenosine receptor A3 (Homo sapiens) (UniProt P0DMS8); test: Displacement of [3H]PSB11 from recombinant human adenosine receptor A3 expressed in CHO cell membranes at 1 uM; summary of the method: as §1
T4 sequence (whole entry): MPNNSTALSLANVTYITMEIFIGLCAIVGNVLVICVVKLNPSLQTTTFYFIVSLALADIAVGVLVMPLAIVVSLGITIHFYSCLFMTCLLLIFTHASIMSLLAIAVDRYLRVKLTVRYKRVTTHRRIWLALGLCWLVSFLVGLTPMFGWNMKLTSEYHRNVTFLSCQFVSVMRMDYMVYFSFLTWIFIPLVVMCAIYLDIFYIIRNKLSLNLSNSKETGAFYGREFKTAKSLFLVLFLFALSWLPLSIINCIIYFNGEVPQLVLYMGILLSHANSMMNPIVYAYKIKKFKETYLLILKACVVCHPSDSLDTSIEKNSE

[6] = molecular target: T5, Adenosine receptor A3 (Rattus norvegicus) (UniProt P28647); test: Displacement of [3H]NECA from recombinant rat adenosine receptor A3 expressed in CHO cell membranes at 1 uM; summary of the method: as §1
T5 sequence (whole entry): T2 sequence (P28647 whole entry)

[7] = system: CHO; test: Selectivity ratio of Ki for recombinant rat adenosine receptor A2b expressed in CHO cell membranes to Ki for recombinant human adenosine receptor A2b expressed in CHO cell membranes; format: cell-based
[8] = system: CHO; test: Selectivity ratio of Ki for recombinant rat adenosine receptor A3 expressed in CHO cell membranes to Ki for recombinant human adenosine receptor A3 expressed in CHO cell membranes; format: cell-based
[9] = molecular target: T6, Adenosine receptor A2b (Homo sapiens) (UniProt P29275); test: Antagonist activity at human adenosine receptor A2b expressed in CHO cell membranes assessed as inhibition of NECA-induced cAMP accumulation incubated for 15 mins in presence of [3H]cAMP by liquid scintillation counting; format: functional; summary of the method: as §2
T6 sequence (whole entry): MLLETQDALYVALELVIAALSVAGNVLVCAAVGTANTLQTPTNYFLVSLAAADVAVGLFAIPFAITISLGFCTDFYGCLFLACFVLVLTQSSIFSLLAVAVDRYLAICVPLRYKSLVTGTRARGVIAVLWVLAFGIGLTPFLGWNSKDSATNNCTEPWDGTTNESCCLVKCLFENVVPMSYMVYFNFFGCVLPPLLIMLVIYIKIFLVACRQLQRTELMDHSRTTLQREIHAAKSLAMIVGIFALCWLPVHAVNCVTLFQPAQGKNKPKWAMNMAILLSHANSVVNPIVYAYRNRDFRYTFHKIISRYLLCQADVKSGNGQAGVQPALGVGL

[10] = system: CHO; test: Selectivity ratio of Ki for recombinant human adenosine receptor A1 expressed in CHO cell membranes to Ki for adenosine receptor A1 in rat brain cortical membranes; format: cell-based

| SMILES | inhibition [1] [%] | Ki [2] [nM] | Ki [3] [nM] | Kb [4] [nM] | inhibition [5] [%] | inhibition [6] [%] | Ratio Ki [7] | Ratio Ki [8] | Kb [9] [nM] | Ratio Ki [10] |
| --- | --- | --- | --- | --- | --- | --- | --- | --- | --- | --- |
| CCN(CC)CCOc1ccc(CCN2CCCn3c2nc2c3c(=O)n(C)c(=O)n2C)cc1 | -2 | > 1000 | > 1000 | 839 | -3 | 6 |  |  |  |  |
| CCCCn1c(=O)c2c(nc3n2CCCN3CCc2ccc(OCCN(CC)CC)cc2)n(CCCC)c1=O | 38 | > 1000 | 1550 |  | 75 | 15 | 10 | > 3 | 547 | 19 |
